Screening data (PubChem)
NF-kB expr up = NF-kB expression increase, human neuronal cells. NF-kB reporter expression; stronger effect = higher value. fold change at 12.5 µM. hit rate 1.6% among 190,000; in the data active = fold change above about 3.3
STAT3 activator = STAT3 signaling activation. hit rate 0.91% among 190,000. U3A cells, IL-6 STAT3-luciferase reporter, luminescence; 100% = signal with IL-6 EC80 alone. activation (% of control), % at 5.6 µM;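 active = activation above the screen-wide mean of compound activation plus 3 SD, cut at about 130% in these data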;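 also: 0% = background luminescence of wells with medium and substrate only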
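System – human U3A cells carrying STAT3-luciferase construct · Probe or stimulus – Interleukin-6, 33 ng/mL · Schedule – compound 1 h, then IL-6 6 h at 37 °C · Signal – luminescence from STAT3-driven luciferase reporter · Evaluation – percent of IL-6-only median luminescence · Benchmarks – IL-6-only high control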
STAT3 blocker = inhibitors of IL-6 induced STAT3 signaling. AID 862. inhibition, % at 5.5 µM. U3A cells, IL-6 STAT3-luciferase reporter, luminescence; host cell line lacks STAT1. hit rate 0.89% among 190,000;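 active = inhibition above the mean inhibition across all screened compounds plus 3 SD, cut at about 44% in these data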;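 also: 0% = DMSO only wells and 100% = 100 µM nifuroxazide control wells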
STAT1 activator = activators of IFN-gamma induced STAT1 signaling | NIH 3T3 STAT1-luciferase reporter, luminescence; 100% = IFN-gamma alone, no compound | activation (% of control), % at 5.5 µM | hit rate 2.6% among 200,000 | AID 932;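 active = activation above the screen-wide mean activation plus 3 SD, cut at about 130% in these data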;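 also: raw ratio to IFN-gamma control signal so 100% means no change and 0% no light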
APP 5'UTR act = APP 5'UTR luciferase reporter activation; hit rate 1% among 190,000; activation, % at 2 µM; AID 1276; SH-SY5Y APP 5'UTR luciferase reporter, luminescence; zero percent = DMSO vehicle wells;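 active = activation above a set limit, based on mean plus 3 SD of controls, cut at about 140% in these data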
STAT1 inh = inhibitors of IFN-gamma induced STAT1 signaling | NIH 3T3 STAT1-luciferase reporter, luminescence | inhibition, % at 5.5 µM | hit rate 0.35% among 200,000 | AID 920;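 active = inhibition above a set limit, the mean inhibition across all tested compounds plus 3 SD, cut at about 34% in these data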;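 also: 0% = IFN-gamma with DMSO and 100% = IFN-gamma with 300 µM nifuroxazide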
Numbers without * were called inactive; . = not tested or not shown. This is a sample that favours compounds with a hit; in the whole collection about 4.9% have one here.

SMILES | NF-kB expr up | STAT3 activator | STAT3 blocker | STAT1 activator | APP 5'UTR act | STAT1 inh
Cc1occc1C(=O)Nc1ccc(Br)cc1F | 1.8 | 99 | 7 | 130* | 26 | -32
COC(=O)c1c(NC(=O)CSc2nnc(C)c(=O)[nH]2)sc(C)c1C | 0.95 | 107 | 4 | 99 | 21 | 0
Cc1ccccc1OCCCn1c(=O)sc2ccccc21 | 2.2 | 91 | 14 | 131* | 70 | -33
COc1cccc(/C=C/C(=O)Nc2ccc3nc4n(c(=O)c3c2)CCCC4)c1OC | 0.67 | 92 | 14 | 76 | 6 | 25
O=C(CCCc1cccs1)Nc1ccc2c(c1)OCO2 | 4.2* | 102 | 3 | 134* | 162* | -37
CC(C)(C)NC(=O)CSc1nc2[nH]ncc2c(=O)[nH]1 | 1.2 | 95 | 16 | 103 | -3 | -5
CCCc1nn(C)c(C(=O)Nc2ccc(C)c(C)c2)c1Cl | 1.3 | 102 | 0 | 130* | 38 | -33
CC(C)CNC(=O)c1cccc(NC(=O)c2ccc(Cl)c([N+](=O)[O-])c2)c1 | 0.64 | 99 | 4 | 104 | -12 | -4
Cc1ccc2oc(-c3cccc(NC(=O)/C=C/c4cccc([N+](=O)[O-])c4)c3C)nc2c1 | 0.95 | 100 | 6 | 136* | 90 | -40
CCCCCCCCNc1ncnc2ccccc12 | 0.85 | 26 | 89* | 75 | -19 | 28
C#CCNC(=O)C1=C[C@H](c2ccc3c(c2)OCO3)[C@@H](CCCO)[C@H](OCC)O1 | 1.1 | . | . | 93 | 14 | 9
O=C(CSc1nc2ccccc2[nH]1)c1ccco1 | 1.9 | 100 | 9 | 114 | 46 | -15
Cc1ccc(-c2cc3nc(C)cc(C)n3n2)cc1 | 5.1* | 152* | -51 | 134* | 171* | -37
COc1cccc(C(=O)O/N=C(\N)c2ccc([N+](=O)[O-])cc2)c1OC | 2.7 | 98 | 9 | 132* | . | -35
COc1cc(C(=O)OC2CSCC2NC(=O)c2ccccc2)cc(OC)c1OC (configuration not stated) | 1.1 | 99 | 6 | 91 | -4 | 8
CC(=O)CSc1ncnc2c1cnn2-c1ccccc1 | 7.2* | 71 | 38 | 123 | 120 | -27
Cc1cc(/C=N/NC(N)=S)c(C)n1-c1cccc(Cl)c1 | 1.1 | 97 | 11 | 99 | -8 | -1
COCc1cc(C)nc(OCC(=O)N/N=C/c2ccc(-c3cc([N+](=O)[O-])ccc3Cl)o2)c1C#N | 0.98 | 99 | 12 | 103 | 11 | -4
CCc1ccccc1NC(=O)c1cnc2n(c1=O)CCS2 | 1.6 | 93 | 13 | 112 | 5 | -13
CSc1nnc(-c2ccco2)c(-c2ccco2)n1 | 1.1 | 105 | -3 | 99 | -14 | 1
c1ccn2cc(-c3ccc4c(c3)OCCO4)nc2c1 | 1.9 | 26 | 90* | 44 | 117 | 60*
CC1=C(C)CC(C(=O)NCC(=O)c2ccccc2)C(C(=O)O)C1 (configuration not stated) | 1.6 | 117 | -20 | 133* | 89 | -36
O=S(=O)(/N=C(/c1ccccc1)N1CCCCC1)c1ccccc1 | 1.4 | 103 | -4 | 105 | -2 | -5
O=C(Cc1csc(-c2ccccc2)n1)NCc1cccs1 | 1.6 | 102 | 2 | 107 | 4 | -7
Oc1ccc(Br)cc1/C=N/N1CCCCC1 | 4* | 92 | 7 | 110 | 54 | -11
SMILES | NF-kB expr up | STAT3 activator | STAT3 blocker | STAT1 activator | APP 5'UTR act | STAT1 inh
Nc1c(C(=O)c2ccc(Br)cc2)oc2ccccc12 | 1.2 | 121 | -24 | 100 | 14 | 0
O=C1CC(c2ccc(Cl)cc2)SC(N(c2ccccc2)c2ccccc2)=N1 (configuration not stated) | 0.92 | 91 | 8 | 86 | 0 | 15
COCCNC(=O)c1cc2sc3ccccc3c2s1 | 2.3 | 87 | 18 | 137* | 104 | -41
Cc1ccc(S(=O)(=O)/N=C2/C=C(Sc3ncn[nH]3)C(=O)c3ccccc32)c(C)c1 | 0.4 | 142* | -55 | 96 | -65 | 4
CN(C)S(=O)(=O)c1cccc(C(=O)OCC(=O)Nc2sccc2C#N)c1 | 1.7 | 134* | -40 | 113 | -1 | -15
c1cn2cc(-c3ccc4c(c3)OCO4)nc2s1 | 6.1* | 85 | 24 | 141* | 149* | -45
CC(=O)N(/N=C1\Sc2ccccc2C1=O)c1ccccc1C | 5* | 110 | -7 | 124 | 131 | -26
CCOc1cnc(-c2ccc(Cl)cc2)o1 | 1.2 | 104 | 0 | 140* | 14 | -44
